As a reminder, the inhibition is the drop in the measured response relative to a control, in per cent. The IC50 is the midpoint of a concentration-inhibition curve.

Converted amounts (≈) assume the structure as drawn. The source made the active and inactive calls. The rule behind the calls is not given here.

Experimental findings from ChEMBL document CHEMBL4145675, “2-Phenylquinoline S. aureus NorA Efflux Pump Inhibitors: Evaluation of the Importance of Methoxy Group Introduction” (J Med Chem, 2018) are described below.

The subject of the first data set is Staphylococcus aureus. Description: Synergistic potentiation of ciprofloxacin-induced antimicrobial activity against wild type Staphylococcus aureus ATCC 25923 at 0.78 to 100 ug/ml by microdilution method based Checkerboard assay.
Conditions: not given
In kind it is functional, organism-based. (Dilution methods test growth across graded concentrations, often in twofold steps.)
Regarding `CCCOc1ccc(-c2cc(OCCN3CCCCCC3)c3cc(OC)ccc3n2)cc1`, the “synergistic potentiation of ciprofloxacin activity” value (shortened to “synergistic potentiation”) was “Active”.
`CCCOc1ccc(-c2cc(OCCN3CCCCC3)c3cc(OC)c(OC)cc3n2)cc1`: the “synergistic potentiation” value was “Active”.
Take `CCCOc1ccc(-c2cc(OCCN3CCNCC3)c3ccc(OC)cc3n2)cc1`: the “synergistic potentiation” value is “Active”.
As to `CCCOc1ccc(-c2cc(OCCN(CC)CC)c3cc(OC)c(OC)cc3n2)cc1`, the “synergistic potentiation” value was “Active”.
Regarding `CCCOc1ccc(-c2cc(OCCN(CC)CC)c3cc(OC)cc(OC)c3n2)cc1`, the “synergistic potentiation” value is “Active”.
On the same count and under the same terms, with `CCCOc1ccc(-c2cc(OCCN3CCCCC3)c3cc(OC)cc(OC)c3n2)cc1` the entry was “Active”.
In the case of `CCCOc1ccc(-c2cc(OCCCN(C)C)c3ccc(OC)cc3n2)cc1`, the “synergistic potentiation” value was “Active”.

Another data set relates to Staphylococcus aureus. Description: Synergistic potentiation of ciprofloxacin-induced antimicrobial activity against Staphylococcus aureus SA-1199 at 0.78 to 100 ug/ml by microdilution method based Checkerboard assay. It is filed as functional, organism-based.
Conditions: not given
As to `CCCOc1ccc(-c2cc(OCCN3CCCCCC3)c3cc(OC)ccc3n2)cc1`, the inhibition entry was “Active”.
With `CCCOc1ccc(-c2cc(OCCN3CCCCC3)c3cc(OC)c(OC)cc3n2)cc1`, the inhibition entry was “Active”.
The same measure, in the same setting: under `CCCOc1ccc(-c2cc(OCCN3CCNCC3)c3ccc(OC)cc3n2)cc1` stands “Active”; under `CCCOc1ccc(-c2cc(OCCN(CC)CC)c3cc(OC)c(OC)cc3n2)cc1`, “Active”.
For `CCCOc1ccc(-c2cc(OCCN(CC)CC)c3cc(OC)cc(OC)c3n2)cc1`, the inhibition entry was “Active”.
The same measure, in the same setting: with `CCCOc1ccc(-c2cc(OCCN3CCCCC3)c3cc(OC)cc(OC)c3n2)cc1` the entry was “Active”; with `CCCOc1ccc(-c2cc(OCCCN(C)C)c3ccc(OC)cc3n2)cc1`, “Active”.

The test system of a further data set is Staphylococcus aureus. Description: Antimicrobial activity against Staphylococcus aureus ATCC 25923 by microdilution method. In kind it is organism-based. Conditions: in vivo. The essentials:
(§1)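 Broth microdilution MIC per CLSI guidelines. ATCC 25923 is norA wild-type. SA-1199B overexpresses norA and carries an A116E GrlA substitution.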
For `CCCOc1ccc(-c2cc(OCCN3CCCCCC3)c3cc(OC)ccc3n2)cc1`, the MIC amounted to 12.5 µg/mL (≈ 28.8 µM).
The compound `CCCOc1ccc(-c2cc(OCCN3CCCCC3)c3cc(OC)c(OC)cc3n2)cc1` gave an MIC of 100 µg/mL (≈ 222 µM).
In the case of `CCCOc1ccc(-c2cc(OCCN3CCNCC3)c3ccc(OC)cc3n2)cc1`, the MIC came out at 100 µg/mL (≈ 237 µM).
Compound `CCCOc1ccc(-c2cc(OCCN(CC)CC)c3cc(OC)c(OC)cc3n2)cc1` displayed an MIC of 100 µg/mL (≈ 228 µM).
Regarding `CCCOc1ccc(-c2cc(OCCN(CC)CC)c3cc(OC)cc(OC)c3n2)cc1`, the MIC stood at 100 µg/mL (≈ 228 µM).
Compound `CCCOc1ccc(-c2cc(OCCN3CCCCC3)c3cc(OC)cc(OC)c3n2)cc1` had an MIC of 100 µg/mL (≈ 222 µM).
Same read-out and setting: under `CCCOc1ccc(-c2cc(OCCCN(C)C)c3ccc(OC)cc3n2)cc1` stands 100 µg/mL (≈ 253 µM).

Another data set concerns Staphylococcus aureus. Description: Antimicrobial activity against Staphylococcus aureus SA-1199B expressing wild type norA by microdilution method. It is filed as organism-based. The settings on record: in vivo. The essentials: as §1
Compound `CCCOc1ccc(-c2cc(OCCN3CCCCCC3)c3cc(OC)ccc3n2)cc1` returned an MIC of 25 µg/mL (≈ 57.5 µM).
Compound `CCCOc1ccc(-c2cc(OCCN3CCCCC3)c3cc(OC)c(OC)cc3n2)cc1` registered an MIC of over 100 µg/mL.
As for `CCCOc1ccc(-c2cc(OCCN3CCNCC3)c3ccc(OC)cc3n2)cc1`, the MIC is 100 µg/mL (≈ 237 µM).
The same measure, in the same setting: under `CCCOc1ccc(-c2cc(OCCN(CC)CC)c3cc(OC)c(OC)cc3n2)cc1` stands over 100 µg/mL; under `CCCOc1ccc(-c2cc(OCCN(CC)CC)c3cc(OC)cc(OC)c3n2)cc1`, over 100 µg/mL.
Regarding `CCCOc1ccc(-c2cc(OCCN3CCCCC3)c3cc(OC)cc(OC)c3n2)cc1`, the MIC was over 100 µg/mL.
For the compound `CCCOc1ccc(-c2cc(OCCCN(C)C)c3ccc(OC)cc3n2)cc1`, the MIC is 100 µg/mL (≈ 253 µM).

For another data set, the target named is Quinolone resistance protein NorA (Staphylococcus aureus, UniProt P0A0J7, A116E). The data set can be described thus: Inhibition of NorA in Staphylococcus aureus SA-1199B expressing GrlA A116E mutant assessed as reduction in EtBr efflux incubated for 5 mins by fluorescence based assay.
Conditions: not given
The essentials:
(§2)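 Cells were grown overnight in cation-supplemented Mueller-Hinton broth at 35 °C and subcultured to OD600 0.7–0.8. They were loaded at OD600 0.8 with 25 µM EtBr plus 100 µM CCCP (final) for 20 min at room temperature. Cells were then resuspended in fresh broth with or without compound, 50 µM for the single-point screen or a concentration series for IC50. Fluorescence (ex 485/em 645 nm) was read for 5 min. Inhibition was calculated from the fluorescence decrease versus untreated cells. Biological triplicate, each run twice.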
For the compound `CCCOc1ccc(-c2cc(OCCN3CCCCCC3)c3cc(OC)ccc3n2)cc1`, the IC50 is 8.1 µM.
On to `CCCOc1ccc(-c2cc(OCCN3CCCCC3)c3cc(OC)c(OC)cc3n2)cc1`, for which the 50% inhibitory concentration (IC50) was determined as 3.9 µM.
In the case of `CCCOc1ccc(-c2cc(OCCN3CCNCC3)c3ccc(OC)cc3n2)cc1`, the IC50 amounted to 5.5 µM.
Still for that read-out and setting: under `CCCOc1ccc(-c2cc(OCCN(CC)CC)c3cc(OC)c(OC)cc3n2)cc1` stands 4.1 µM; under `CCCOc1ccc(-c2cc(OCCN(CC)CC)c3cc(OC)cc(OC)c3n2)cc1`, 4.6 µM; under `CCCOc1ccc(-c2cc(OCCN3CCCCC3)c3cc(OC)cc(OC)c3n2)cc1`, 3.8 µM.
As to `CCCOc1ccc(-c2cc(OCCCN(C)C)c3ccc(OC)cc3n2)cc1`, the IC50 was determined as 4.3 µM.

A further data set has as its target T1, Quinolone resistance protein NorA (Staphylococcus aureus) (UniProt P0A0J7).
T1 sequence (whole entry): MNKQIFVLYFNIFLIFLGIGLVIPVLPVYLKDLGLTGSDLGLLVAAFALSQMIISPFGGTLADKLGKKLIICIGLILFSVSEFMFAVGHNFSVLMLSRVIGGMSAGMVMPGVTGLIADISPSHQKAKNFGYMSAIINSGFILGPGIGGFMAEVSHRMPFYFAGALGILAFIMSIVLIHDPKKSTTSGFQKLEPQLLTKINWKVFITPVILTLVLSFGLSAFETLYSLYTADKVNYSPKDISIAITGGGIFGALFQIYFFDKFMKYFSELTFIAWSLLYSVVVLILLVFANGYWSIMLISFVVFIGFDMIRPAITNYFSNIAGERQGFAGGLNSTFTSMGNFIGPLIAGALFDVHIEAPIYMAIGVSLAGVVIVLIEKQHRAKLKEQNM
The data set can be described thus: Inhibition of NorA in Staphylococcus aureus SA-1199B expressing GrlA A116E mutant assessed as reduction in EtBr efflux at 50 uM incubated for 5 mins by fluorescence based assay.
Conditions: not given
The essentials:
as §2
With `CCCOc1ccc(-c2cc(OCCN3CCCCCC3)c3cc(OC)ccc3n2)cc1`, the inhibition was found to be 92.2%.
Same read-out and setting: under `CCCOc1ccc(-c2cc(OCCN3CCCCC3)c3cc(OC)c(OC)cc3n2)cc1` stands 92.1%; under `CCCOc1ccc(-c2cc(OCCN3CCNCC3)c3ccc(OC)cc3n2)cc1`, 100%; under `CCCOc1ccc(-c2cc(OCCN(CC)CC)c3cc(OC)c(OC)cc3n2)cc1`, 95.4%.
Regarding `CCCOc1ccc(-c2cc(OCCN(CC)CC)c3cc(OC)cc(OC)c3n2)cc1`, the inhibition was determined as 92.4%.
For `CCCOc1ccc(-c2cc(OCCN3CCCCC3)c3cc(OC)cc(OC)c3n2)cc1`, the inhibition came out at 93.8%.
On the same count and under the same terms, with `CCCOc1ccc(-c2cc(OCCCN(C)C)c3ccc(OC)cc3n2)cc1` the figure was 100%.

A further data set addresses T1, Quinolone resistance protein NorA (Staphylococcus aureus). Description: Inhibition of NorA in Staphylococcus aureus SA-1199B expressing GrlA A116E mutant assessed as synergistic potentiation of ciprofloxacin-induced antimicrobial activity at 0.78 to 100 ug/ml by microdilution method based Checkerboard assay.
Conditions: not given
In the case of `CCCOc1ccc(-c2cc(OCCN3CCCCCC3)c3cc(OC)ccc3n2)cc1`, the inhibition result is “Active”.
For `CCCOc1ccc(-c2cc(OCCN3CCCCC3)c3cc(OC)c(OC)cc3n2)cc1`, the inhibition entry was “Active”.
`CCCOc1ccc(-c2cc(OCCN3CCNCC3)c3ccc(OC)cc3n2)cc1`: the inhibition result is “Active”.
On the same count and under the same terms, under `CCCOc1ccc(-c2cc(OCCN(CC)CC)c3cc(OC)c(OC)cc3n2)cc1` stands “Active”; under `CCCOc1ccc(-c2cc(OCCN(CC)CC)c3cc(OC)cc(OC)c3n2)cc1`, “Active”.
Regarding `CCCOc1ccc(-c2cc(OCCN3CCCCC3)c3cc(OC)cc(OC)c3n2)cc1`, the inhibition entry was “Active”.
On the same count and under the same terms, with `CCCOc1ccc(-c2cc(OCCCN(C)C)c3ccc(OC)cc3n2)cc1` the entry was “Active”.

A further data set shares this target. Description: Inhibition of NorA in Staphylococcus aureus SA-1199B expressing GrlA A116E mutant assessed as minimal potentiating drug concentration causing 8 fold reduction in ciprofloxacin MIC by microdilution method based Checkerboard assay.
Conditions: not given
Turning to `CCCOc1ccc(-c2cc(OCCN3CCCCCC3)c3cc(OC)ccc3n2)cc1`, the Activity is under 3.13 µg/mL.
For the compound `CCCOc1ccc(-c2cc(OCCN3CCCCC3)c3cc(OC)c(OC)cc3n2)cc1`, the Activity was 3.13 µg/mL.
On the same count and under the same terms, under `CCCOc1ccc(-c2cc(OCCN3CCNCC3)c3ccc(OC)cc3n2)cc1` stands 6.25 µg/mL.
On to `CCCOc1ccc(-c2cc(OCCN(CC)CC)c3cc(OC)c(OC)cc3n2)cc1`, for which the Activity turned out to be 50 µg/mL.
As to `CCCOc1ccc(-c2cc(OCCN(CC)CC)c3cc(OC)cc(OC)c3n2)cc1`, the Activity is 6.25 µg/mL.
With `CCCOc1ccc(-c2cc(OCCN3CCCCC3)c3cc(OC)cc(OC)c3n2)cc1`, the Activity is 6.25 µg/mL.
`CCCOc1ccc(-c2cc(OCCCN(C)C)c3ccc(OC)cc3n2)cc1`: the Activity is 6.25 µg/mL.

In the next data set the test system is Staphylococcus aureus. Description: Antimicrobial activity against Staphylococcus aureus SA-1199B expressing wild type norA and co-expressing GrlA A116E mutant by microdilution method. In kind it is organism-based. Conditions: in vivo. The procedure, abridged: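 CLSI broth microdilution MIC of the compound alone. Strains: SA-K1902 (norA deleted), SA-K2378 (SA-K1902 carrying norA plus its promoter on multicopy plasmid pCU1), SA-1199B (norA overexpressing, GrlA A116E).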
Compound `CCCOc1ccc(-c2cc(OCCN3CCCCCC3)c3cc(OC)ccc3n2)cc1` showed an MIC of 28.7 µM (≈ 12.5 µg/mL).
`CCCOc1ccc(-c2cc(OCCN3CCCCC3)c3cc(OC)c(OC)cc3n2)cc1` returned an MIC of over 222 µM.
Still for that read-out and setting: under `CCCOc1ccc(-c2cc(OCCN3CCNCC3)c3ccc(OC)cc3n2)cc1` stands 237 µM (≈ 99.9 µg/mL); under `CCCOc1ccc(-c2cc(OCCN(CC)CC)c3cc(OC)c(OC)cc3n2)cc1`, over 228 µM.
Take `CCCOc1ccc(-c2cc(OCCN(CC)CC)c3cc(OC)cc(OC)c3n2)cc1`: the MIC was over 228 µM.
For `CCCOc1ccc(-c2cc(OCCN3CCCCC3)c3cc(OC)cc(OC)c3n2)cc1`, the MIC is over 222 µM.
`CCCOc1ccc(-c2cc(OCCCN(C)C)c3ccc(OC)cc3n2)cc1`: the MIC turned out to be 232 µM (≈ 91.5 µg/mL).
